Reference: BindingDB's records for doi:10.1016/j.bmc.2010.11.059 (University of Eastern Finland, 2011)

What follows are molecules tested against Cannabinoid receptor 2 (Homo sapiens, UniProt P34972) (assay: Agonist activity at human recombinant cannabinoid CB2 receptor expressed in CHO cells by [35S]GTPgammaS binding assay).
How it was run: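 hCB2 [35S]GTPγS binding concentration–response curves, run only for ligands giving over 50% relative activity at 10 µM. logEC50 and Emax come from nonlinear regression fitted to a sigmoidal concentration–response equation. Emax is given as percent of the 10 nM HU-210 response. Mean SEM of at least three experiments in duplicate.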

Sequence of Cannabinoid receptor 2 (P34972 whole entry): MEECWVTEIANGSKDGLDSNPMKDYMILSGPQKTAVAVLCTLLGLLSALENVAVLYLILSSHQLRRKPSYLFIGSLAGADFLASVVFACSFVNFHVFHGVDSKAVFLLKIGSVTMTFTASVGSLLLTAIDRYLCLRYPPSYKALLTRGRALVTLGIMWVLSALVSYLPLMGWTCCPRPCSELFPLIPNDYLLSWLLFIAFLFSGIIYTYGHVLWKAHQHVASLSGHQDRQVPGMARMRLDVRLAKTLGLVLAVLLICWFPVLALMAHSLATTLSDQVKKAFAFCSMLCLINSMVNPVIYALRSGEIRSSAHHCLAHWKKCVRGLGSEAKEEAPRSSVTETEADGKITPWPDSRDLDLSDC

Row | Structure (SMILES) | EC50 [nM]
1 | FC(F)(F)c1cccc(Nc2cnc3ccccc3n2)c1 | 3980
2 | c1ccc2nc(NC3CCCCC3)ccc2c1 | 6300
3 | c1ccc(Sc2ccc3ccccc3n2)cc1 [2-Phenylsulfanyl-Quinoline] | 3980
4 | O=C(c1cnc(Nc2cccc(C(F)(F)F)c2)c2ccccc12)N1CCOCC1 | 15.8
5 | O=C(NC1CCCCC1)c1cnc(Nc2cccc(C(F)(F)F)c2)c2ccccc12 | 1990
6 | Clc1ccccc1Nc1ccc2ccccc2n1 | 6300
7 | COc1ccccc1Nc1ccc2ccccc2n1 | 5010
8 | FC(F)(F)c1ccccc1Nc1ccc2ccccc2n1 | 6300
9 | O=C(NCC1CCCCC1)c1cnc(Nc2cccc(C(F)(F)F)c2)c2ccccc12 | 1580

Further molecules by falling EC50, results first:

Row | EC50 [nM] | Structure (SMILES)
10 | 3160 | FC(F)(F)c1cccc(Nc2ncc3ccccc3n2)c1
11 | 3160 | FC(F)(F)c1cccc(Nc2ccnc3ccccc23)c1
12 | 2510 | Clc1cccc(Nc2ccc3ccccc3n2)c1
13 | 2510 | COc1cccc(Nc2ccc3ccccc3n2)c1
14 | 2510 | FC(F)(F)c1cccc(Nc2ncnc3ccccc23)c1
15 | 1990 | COc1ccc(Nc2ccc3ccccc3n2)cc1 [2-(4''-Methoxyanilino)Quinoline]
16 | 1990 | Clc1ccc(Nc2ccc3ccccc3n2)cc1 [N-(4-chlorophenyl)quinolin-2-amine]
17 | 1990 | Brc1cccc(Nc2ccc3ccccc3n2)c1
18 | 1580 | FC(F)(F)c1cccc(Nc2nccc3ccccc23)c1
19 | 1250 | FC(F)(F)c1cccc(Nc2ccc3ccccc3n2)c1

These molecules were tested against Cannabinoid receptor 1 (Rattus norvegicus, UniProt P20272) (assay: Antagonist activity at rat cannabinoid CB1 receptor in Wistar rat cerebellar membranes by [35S]GTPgammaS binding assay).
Sequence of Cannabinoid receptor 1 (P20272 whole entry): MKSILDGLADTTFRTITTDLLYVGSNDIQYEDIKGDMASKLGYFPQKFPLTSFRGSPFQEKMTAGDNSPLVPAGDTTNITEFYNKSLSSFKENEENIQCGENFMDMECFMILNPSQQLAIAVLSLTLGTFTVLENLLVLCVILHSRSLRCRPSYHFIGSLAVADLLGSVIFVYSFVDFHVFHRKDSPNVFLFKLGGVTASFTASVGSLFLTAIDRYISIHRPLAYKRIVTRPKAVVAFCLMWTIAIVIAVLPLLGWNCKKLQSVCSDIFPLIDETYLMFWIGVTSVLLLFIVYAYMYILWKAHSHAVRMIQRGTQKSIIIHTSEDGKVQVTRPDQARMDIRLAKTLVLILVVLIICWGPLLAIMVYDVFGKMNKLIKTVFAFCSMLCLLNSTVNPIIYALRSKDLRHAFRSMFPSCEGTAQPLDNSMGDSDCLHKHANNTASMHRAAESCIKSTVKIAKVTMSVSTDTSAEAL
How it was run: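 Non-recombinant rat cerebellar membrane fractions, [35S]GTPγS binding. Compounds screened at a single concentration for their ability to antagonise the response to 10 nM HU-210 agonist.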

Row | Structure (SMILES) | EC50 [nM]
20 | O=C(c1cnc(Nc2cccc(C(F)(F)F)c2)c2ccccc12)N1CCOCC1 | 9990
